# Tests used:
# [1] = Aqueous solubility at 25 degrees Centigrade; type: physicochemical; conditions: water; read-out: S
# Mus musculus [2] = assay: Concentration of 9-[4-Hydroxy-3-(hydroxymethyl)but-1-yl)guanine in blood of mice after 3 hours upon oral administration; type: functional, organism-based
# Procedure, shortened: (§1)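 Female Balb/c mice (20 g), food withheld 18 h, got one oral gavage dose of 0.2 mmol/kg in 0.1 mL 1% (carboxymethyl)cellulose. Blood was drawn by heparinized cardiac puncture at 0.25, 1 and 3 h, with three mice pooled per time point. It was treated with an equal volume of 16% TCA, centrifuged and NaHCO3-neutralized. The guanine analyte was measured by C18 HPLC at 254 nm in duplicate.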
# Mus musculus [3] = assay: Concentration of 9-[4-Hydroxy-3-(hydroxymethyl)but-1-yl)guanine in blood of mice after 0.25 hours upon oral administration; type: functional, organism-based; procedure, shortened: as §1
# Mus musculus [4] = assay: Concentration of 9-[4-Hydroxy-3-(hydroxymethyl)but-1-yl)guanine in blood of mice after 1 hour upon oral administration; type: functional, organism-based; procedure, shortened: as §1
# Mus musculus [5] = assay: Concentration of 2-Amino-9-(4-hydroxy-3-hydroxymethyl)but-1-yl)purine in blood of mice after 3 hours upon oral administration; type: functional, organism-based
# Procedure, shortened: (§2)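 Single oral gavage dose of 0.2 mmol/kg in 0.1 mL 1% (carboxymethyl)cellulose to female Balb/c mice (20 g), fasted 18 h. Heparinized cardiac-puncture blood was taken at 0.25, 1 and 3 h, pooled equally from three mice per time point, and deproteinized with an equal volume of 16% TCA. Supernatant was neutralized with NaHCO3 and run on C18 HPLC in duplicate in 5 mM KH2PO4. The 2-aminopurine was read at 310 nm; detection limit 1 μM.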
# Mus musculus [6] = assay: Concentration of 2-Amino-9-(4-hydroxy-3-hydroxymethyl)but-1-yl)purine in blood of mice after 1 hour upon oral administration; type: functional, organism-based; procedure, shortened: as §2
# Mus musculus [7] = assay: Concentration of 2-Amino-9-(4-hydroxy-3-hydroxymethyl)but-1-yl)purine in blood of mice after 0.25 hours upon oral administration; type: functional, organism-based; procedure, shortened: as §2
# Mus musculus [8] = assay: Concentration of 2-Amino-9-(4-hydroxy-3-hydroxymethyl)but-1-yl)purine in blood of mice after 1 hours upon oral administration; type: functional, organism-based; procedure, shortened: as §2
# [9] = Solubility in water; type: physicochemical; conditions: read-out: S
# Mus musculus [10] = assay: Concentration of 9-[4-Hydroxy-3-(hydroxymethyl)but-1-yl)guanine in blood of mice after 3 hour upon oral administration; type: functional, organism-based; procedure, shortened: as §1
Compound,solubility [1],Concentration (Mus musculus [2]),Concentration (Mus musculus [3]),Concentration (Mus musculus [4]),Concentration (Mus musculus [5]),Concentration (Mus musculus [6]),Concentration (Mus musculus [7]),Concentration (Mus musculus [8]),solubility [9],Concentration (Mus musculus [10])
Nc1nc2c(ncn2CCC(CO)CO)c(=O)[nH]1 [PENCICLOVIR],3 mg/mL,–,–,–,–,–,–,–,–,–
Nc1nc(O)c2ncn(CCC(CO)CO)c2n1,–,1.1 µM,4.9 µM,4 µM,–,–,–,–,–,–
Nc1nc(Oc2ccccc2)c2ncn(CCC(CO)CO)c2n1,–,< 0.5 µM,< 0.5 µM,< 0.5 µM,< 1 µM,7 µM,8 µM,–,–,–
Nc1ncc2ncn(CCC(CO)CO)c2n1 [6-DEOXY PENCICLOVIR],120 mg/mL,3.2 µM,16 µM,13 µM,1 µM,4 µM,8 µM,–,–,–
COC(=O)OCC(CO)CCn1cnc2cnc(N)nc21 (stereo unspecified),–,2.6 µM,54 µM,22 µM,< 1 µM,4 µM,55 µM,–,–,–
CCOc1nc(N)nc2c1ncn2CCC(CO)CO,–,0.9 µM,6.8 µM,8 µM,< 1 µM,11 µM,25 µM,–,–,–
Nc1nc(OCc2ccccc2)c2ncn(CCC(CO)CO)c2n1,–,0.5 µM,1.8 µM,2.1 µM,< 1 µM,2 µM,3 µM,–,–,–
CC(=O)OCC(CCn1cnc2c(O)nc(N)nc21)COC(C)=O,6.7 mg/mL,–,–,–,–,–,–,–,–,–
CC1(C)OCC(CCn2cnc3cnc(N)nc32)CO1,–,3.2 µM,33 µM,11 µM,1 µM,–,33 µM,4 µM,–,–
CC(C)Oc1nc(N)nc2c1ncn2CCC(CO)CO,–,< 0.5 µM,9.2 µM,3.8 µM,1 µM,12 µM,43 µM,–,–,–
CCCCOc1nc(N)nc2c1ncn2CCC(CO)CO,–,< 0.5 µM,5.7 µM,5.2 µM,1 µM,11 µM,19 µM,–,–,–
CCC(=O)OCC(CCn1cnc2c(O)nc(N)nc21)COC(=O)CC,1.2 mg/mL,–,–,–,–,–,–,–,–,–
CCCC(=O)OCC(CO)CCn1cnc2cnc(N)nc21 (stereo unspecified),–,2 µM,64 µM,28 µM,< 1 µM,7 µM,57 µM,–,–,–
COc1nc(N)nc2c1ncn2CCC(CO)CO,–,< 0.5 µM,0.6 µM,0.9 µM,2 µM,7 µM,8 µM,–,–,–
Nc1ncc2ncn(CCC(CO)COC(=O)c3ccccc3)c2n1 (stereo unspecified),–,1.1 µM,63 µM,26 µM,< 1 µM,8 µM,71 µM,–,–,–
CC(=O)OCC(CCn1cnc2cnc(N)nc21)COC(C)=O [FAMCICLOVIR],> 300 mg/mL,1.1 µM,74 µM,17 µM,< 1 µM,3 µM,69 µM,–,20 mg/mL,–
Nc1ncc2ncn(CCC(CO)COP(=O)(O)O)c2n1 (stereo unspecified),–,–,8.7 µM,17 µM,1 µM,–,4 µM,8 µM,–,5.2 µM
CCC(=O)OCC(CCn1cnc2cnc(N)nc21)COC(=O)CC,19 mg/mL,2.1 µM,79 µM,26 µM,< 1 µM,9 µM,92 µM,–,–,–
Nc1ncc2ncn(CCC3COP(=O)(O)OC3)c2n1 (stereo unspecified),–,2.6 µM,1 µM,1 µM,< 1 µM,< 1 µM,< 1 µM,–,–,–
CC(=O)OCC(CO)CCn1cnc2cnc(N)nc21 (stereo unspecified),–,1.2 µM,51 µM,20 µM,< 1 µM,3 µM,38 µM,–,–,–

# From ChEMBL document CHEMBL1124547, “Prodrugs of the selective antiherpesvirus agent 9-[4-hydroxy-3-(hydroxymethyl)but-1-yl]guanine (BRL 39123) with improved gastrointestinal absorption properties” (J Med Chem, 1989)
